The values below come from ChEMBL document CHEMBL2176917, “Effect of the prosthetic group on the pharmacologic properties of 18F-labeled rhodamine B, a potential myocardial perfusion agent for positron emission tomography (PET)” (J Med Chem, 2012).

For series [1], the system named is Nucleic Acid. Briefly: Ratio of drug level in heart to liver in Sprague-Dawley rat after 60 mins. The class given is ADME, tissue-based. The settings on record: in vivo, 1 h.
Series [2] in a line: Ratio of drug level in heart to blood in Sprague-Dawley rat after 60 mins. The class given is ADME. The following applies: heart and blood (heart-to-blood ratio).
Series [3] can be described thus: Ratio of drug level in heart to blood in Sprague-Dawley rat after 5 mins. The settings on record: heart and blood (heart-to-blood ratio). The format is ADME.
For the next series, the system named is Blood. Briefly: Biodistribution in rat blood at 1.1 to 2.2, iv after 60 mins. The format is ADME, organism-based. The following applies: in vivo, 1 h. The gist of the method:
(§1)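 Five rats per tracer received 1.1–2.2 MBq (30–60 µCi) of the 18F-labeled rhodamine ester in 100 µL 10% EtOH/saline through the tail vein after 0.2 µm filtration. They were killed by CO2 asphyxia at 60 min p.i. Excised tissues were weighed and counted for 18F. %ID/g was calculated against an injectate standard. Heart-to-blood ratios were derived from these values.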

The subject of the next series is Kidney (mouse). Briefly: Drug uptake in mouse kidney at 3.7 to 5.6 MBq after 60 mins by PET analysis. The settings on record: in vivo, 1 h.
For another series, the system named is Kidney. As to the kind of experiment: Drug excretion in rat kidney at 3.7 to 5.6 MBq after 60 mins by PET analysis. The settings on record: in vivo, 1 h. The format is ADME, tissue-based. The method in brief: (§2)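 Each group of at least five rats was injected with 100 µL of filtered tracer (3.7–5.6 MBq, 100–150 µCi) in 10% EtOH/saline under isoflurane anesthesia (2–4% in air). MicroPET acquisition began as soon as possible after injection and ran 60 min in list mode. Images were reconstructed by 2D OSEM as one 60 min image or six 10 min frames. Time-activity curves for organs were expressed as kBq/cm3.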

The next series relates to Muscle tissue. Briefly: Biodistribution in rat muscle at 1.1 to 2.2, iv after 60 mins. The following applies: in vivo, 1 h. The class given is ADME, organism-based. The method in brief:
as §1

Series [4] relates to Liver. Briefly: Drug uptake in rat liver at 3.7 to 5.6 MBq after 60 mins by PET analysis. The format is ADME, tissue-based. The following applies: in vivo, 1 h. The method in brief:
as §2

The test system of the next series is Spleen (mouse). Briefly: Drug uptake in mouse spleen at 3.7 to 5.6 MBq after 60 mins by PET analysis. The settings on record: in vivo, 1 h.
The test system of a further series is Intestine (mouse). As to the kind of experiment: Drug uptake in mouse intestine at 3.7 to 5.6 MBq after 60 mins by PET analysis. The following applies: in vivo, 1 h.
Series [5] can be described thus: Ratio of drug level in heart to blood in rat at 1.1 to 2.2, iv after 60 mins. The class given is ADME, organism-based. The settings on record: heart and blood (heart-to-blood ratio). The method in brief:
as §1

The subject of a further series is Rattus norvegicus. As to the kind of experiment: Biodistribution in rat gut at 1.1 to 2.2, iv after 60 mins. The settings on record: in vivo, 1 h. The format is ADME, organism-based. The gist of the method: as §1
For series [6], the system named is Liver. As to the kind of experiment: Biodistribution in rat liver at 1.1 to 2.2, iv after 60 mins. The format is ADME, organism-based. The following applies: in vivo, 1 h. The method in brief: as §1
The nature of series [7]: Drug excretion in rat gut at 3.7 to 5.6 MBq after 60 mins by PET analysis. The class given is ADME, tissue-based. The settings on record: in vivo, 1 h. The gist of the method: as §2
The next series has as its system Gall bladder (mouse). As to the kind of experiment: Drug uptake in mouse gall bladder at 3.7 to 5.6 MBq after 60 mins by PET analysis. The settings on record: in vivo, 1 h.
For series [8], the system named is Liver. Briefly: Drug uptake in rat liver at 3.7 to 5.6 MBq after 5 mins by PET analysis. The format is ADME, tissue-based. The settings on record: in vivo. The gist of the method:
as §2

The subject of the next series is Heart. Briefly: Drug uptake in rat heart at 3.7 to 5.6 MBq after 5 mins by PET analysis. The class given is ADME, tissue-based. The settings on record: in vivo. The gist of the method: as §2
Series [9] can be described thus: Drug uptake in rat myocardium at 3.7 to 5.6 MBq after 60 mins by PET analysis. The format is ADME, tissue-based. The settings on record: in vivo, 1 h. The method in brief:
as §2

A short description of series [10]: Metabolic stability of the compound in mouse serum at 3.7 to 5.6 MBq after 120 mins. The format is ADME, cell-free. The settings on record: read-out: Stability. The gist of the method: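 Radiotracer (3.7–5.6 MBq) in 10% EtOH/PBS was added to serum pre-equilibrated at 37°C, shaken and incubated at 37°C. Aliquots were taken at 15, 30, 60 and 120 min and quenched with cold absolute EtOH. They were held on ice for 5 min, passed through a 30 kD cutoff filter at 4°C, and the water-diluted filtrate was analysed by radio-HPLC for intact tracer. A PBS incubation ran in parallel.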

Series [11] concerns Liver. As to the kind of experiment: Drug uptake in rat liver at 3.7 to 5.6 MBq after 30 mins by PET analysis. The format is ADME, tissue-based. The settings on record: in vivo, 0.5 h. The gist of the method:
as §2

Series [12] in a line: Metabolic stability of the compound in human serum at 3.7 to 5.6 MBq after 120 mins. The class given is ADME, cell-free. The following applies: read-out: Stability. The gist of the method: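 Tracer (3.7–5.6 MBq) in 20 µL 10% EtOH/PBS was added to 200 µL of mouse, rat or human serum, or to PBS, prewarmed to 37°C, then shaken and incubated at 37°C. At 15, 30, 60 and 120 min, aliquots were quenched with cold ethanol and kept on ice. Samples were filtered (30 kD cutoff, 4°C), diluted with water and analysed by radio-HPLC for intact tracer.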

The test system of series [13] is Nucleic Acid. Briefly: Ratio of drug level in heart to bone in rat at 1.1 to 2.2, iv after 60 mins. The class given is ADME, organism-based. The settings on record: in vivo, 1 h. The method in brief:
(§3)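 Five rats per compound each received 1.1–2.2 MBq of tracer in 10% EtOH/saline by tail vein. They were killed by CO2 at 60 min p.i., and selected tissues were excised, weighed and counted for 18F. %ID/g was calculated against a standard prepared from the injectate. Unpaired two-tailed t test.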

Series [14] concerns Nucleic Acid. Briefly: Ratio of drug level in heart to lung in rat at 1.1 to 2.2, iv after 60 mins. The following applies: in vivo, 1 h. The class given is ADME, organism-based. The method in brief: as §3
In series [15] the test system is Nucleic Acid. As to the kind of experiment: Ratio of drug level in heart to liver in rat at 1.1 to 2.2, iv after 60 mins. The settings on record: in vivo, 1 h. The class given is ADME, organism-based. The method in brief:
as §3

For series [16], the system named is Nucleic Acid. Briefly: Ratio of drug level in heart to liver in Wistar rat after 60 mins. The format is ADME, tissue-based. The settings on record: in vivo, 1 h.

The Kp is tissue or fluid exposure divided by exposure in the circulation. With `[18F]c1ccc([P+](c2ccccc2)(c2ccccc2)c2ccccc2)cc1` [BFPET F-18], the Ratio with Nucleic Acid [1] came to 9.2. Further, the Kp at 1 h in [2] came out at 75. Also, the Kp at 5 min in series [3] was found to be 11.
Take `CCN(CC)c1ccc2c(-c3ccccc3C(=O)OCCOCCOCC[18F])c3ccc(=[N+](CC)CC)cc-3oc2c1.Cc1ccc(S(=O)(=O)[O-])cc1`: the Drug uptake is on record as 0.19 % ID/g in the series with Blood; “Active” with Kidney (mouse); 0.32 % ID/g in the series on Muscle tissue; “Active” in the series with Liver [4]; “Active” in the series with Spleen (mouse); “Active” in the series with Intestine (mouse). Also, the Drug uptake was 0.44 % ID/g with Rattus norvegicus; 0.25 % ID/g with Liver [6]; “Active” with Gall bladder (mouse); 15 kBq/cm3 in the series on Liver [8]; 16 kBq/cm3 with Heart; “Active” in [9]. The Drug excretion entry (with Kidney; in series [7]) was “Active” in each case. The concentration ratio (Kp) at 1 h in [5] amounted to 5.4.
Take `CCN(CC)c1ccc2c(-c3ccccc3C(=O)OCCOCC[18F])c3ccc(=[N+](CC)CC)cc-3oc2c1.Cc1ccc(S(=O)(=O)[O-])cc1`: the Drug uptake in the series with Blood is 0.25 % ID/g; in the series on Kidney (mouse), “Active”; in the series on Muscle tissue, 0.54 % ID/g; with Liver [4] it was “Active”; in the series on Spleen (mouse), “Active”; with Intestine (mouse), “Active”. Further, the Drug uptake result is “Active” with Liver [11]; 1.69 % ID/g with Rattus norvegicus; 0.49 % ID/g in the series with Liver [6]; “Active” in the series with Gall bladder (mouse); 59 kBq/cm3 with Liver [8]; 69 kBq/cm3 with Heart. In series [9], the Drug uptake result is on record as “Active”. Besides, the Drug excretion result (with Kidney; in [7]) was “Active” each time. Also, the remaining at 2 h in series [10] and in [12] was 97.1% throughout. For the same molecule, the Kp at 1 h in series [5] was 10.
Regarding `CCN(CC)c1ccc2c(-c3ccccc3C(=O)OCC[18F])c3ccc(=[N+](CC)CC)cc-3oc2c1.Cc1ccc(S(=O)(=O)[O-])cc1`, the Ratio was 4.6 with Nucleic Acid [13], 1.6 in the series with Nucleic Acid [14] and 2.3 with Nucleic Acid [15]. Also, the Drug uptake is listed as 0.08 % ID/g in the series on Blood; 0.16 % ID/g in the series on Muscle tissue; “Active” in the series on Liver [4]; 2.4 % ID/g with Rattus norvegicus; 0.89 % ID/g with Liver [6]. The remaining at 2 h in series [10] worked out at 25%. Moreover, in series [5], the concentration ratio (Kp) at 1 h is 25.8.
`CCN(CC)c1ccc2c(-c3ccccc3C(=O)OCCC[18F])c3ccc(=[N+](CC)CC)cc-3oc2c1.Cc1ccc(S(=O)(=O)[O-])cc1`: the Drug uptake was 0.05 % ID/g in the series with Blood; 0.3 % ID/g in the series on Muscle tissue; “Active” with Liver [4]; 2.53 % ID/g in the series on Rattus norvegicus; 0.55 % ID/g in the series on Liver [6]; 65 kBq/cm3 in the series with Liver [8]. Moreover, the Drug uptake in the series with Heart was 66 kBq/cm3; in series [9], “Active”. Moreover, the Drug excretion entry (with Kidney; in series [7]) was “Active” in each case. In addition, the Kp at 1 h in series [5] turned out to be 26.4. Also, in [12], the remaining at 2 h was found to be 99%.
With `CC(C)(C)n1ncc(OCc2ccc(COCC[18F])cc2)c(Cl)c1=O` [FLURPIRIDAZ F 18], the Ratio in the series on Nucleic Acid [16] is given as 5.4; with Nucleic Acid [1], 3.7. Besides, in series [2], the partition ratio (Kp) at 1 h came out at 13.7.
